From PubChem
Rows were chosen to be rich in hits. Some 3.3% of all compounds tested hit in one or more screens of this group.
ABCB6 inh MLPCN: blocks the human ABCB6 transporter. K562-ABCB6 porphyrin accumulation, flow cytometry, 1 h; active compounds read low. 0.19% of 360,000 active. AID 602162. fluorescence ratio to DMSO, % at 10 µM. Q9NP58;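 active = fluorescence ratio to DMSO below 75%, the collection mean minus 3 SD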;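 note: signal is porphyrin accumulated inside mitochondria; 100% equals median channel fluorescence of DMSO control wells; lower ratio means ABCB6 inhibition with less porphyrin fluorescence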
Target sequence (Q9NP58 whole entry, looked up): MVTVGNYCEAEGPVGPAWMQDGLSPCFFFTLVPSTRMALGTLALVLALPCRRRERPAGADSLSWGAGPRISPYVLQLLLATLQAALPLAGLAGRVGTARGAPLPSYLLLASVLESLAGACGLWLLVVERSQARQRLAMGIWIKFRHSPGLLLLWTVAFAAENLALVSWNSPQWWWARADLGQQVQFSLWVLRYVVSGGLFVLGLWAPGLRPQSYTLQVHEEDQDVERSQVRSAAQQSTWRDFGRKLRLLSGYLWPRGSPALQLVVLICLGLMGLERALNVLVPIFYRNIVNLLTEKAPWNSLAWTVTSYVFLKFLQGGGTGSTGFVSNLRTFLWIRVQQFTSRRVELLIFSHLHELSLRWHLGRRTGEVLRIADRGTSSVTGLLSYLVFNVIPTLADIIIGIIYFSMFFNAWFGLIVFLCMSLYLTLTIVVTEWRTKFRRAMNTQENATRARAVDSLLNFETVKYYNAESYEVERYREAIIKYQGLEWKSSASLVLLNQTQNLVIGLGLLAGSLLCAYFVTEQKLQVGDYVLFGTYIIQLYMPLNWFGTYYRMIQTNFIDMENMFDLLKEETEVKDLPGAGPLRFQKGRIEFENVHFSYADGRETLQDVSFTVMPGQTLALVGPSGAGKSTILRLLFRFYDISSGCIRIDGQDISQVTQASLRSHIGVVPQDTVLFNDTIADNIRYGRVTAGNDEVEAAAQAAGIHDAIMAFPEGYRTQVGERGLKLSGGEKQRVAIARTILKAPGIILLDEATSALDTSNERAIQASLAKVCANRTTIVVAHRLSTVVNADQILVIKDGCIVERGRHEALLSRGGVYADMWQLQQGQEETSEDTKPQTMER
AHR activator: activators of human aryl hydrocarbon receptor; activation, % at 5 µM; 2.5% of 320,000 active; AID 2796; AHR-responsive luciferase reporter cells, luminescence; P35869; in the data active = activation above about 47%;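 note: 0% = vehicle wells and 100% = reference agonist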
STAT3 act: STAT3 signaling activation; U3A cells, IL-6 STAT3-luciferase reporter, luminescence; 100% = signal with IL-6 EC80 alone; activation (% of control), % at 5.6 µM; 0.91% of 190,000 active; AID 871;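 active = activation above the screen-wide mean of compound activation plus 3 SD, cut at about 130% in these data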;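 note: 0% = background luminescence of wells with medium and substrate only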
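Material: STAT3-luciferase reporter U3A cells; Probe or stimulus: IL-6 (33 ng/mL); Incubation: compound pre-incubation 1 h before IL-6, then 6 h stimulation at 37 °C; Technique: luminescence from STAT3-driven luciferase reporter; Evaluation: % activation versus median of IL-6-stimulated wells; Controls: IL-6-only high control.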
GAA850 FXN act: activators of GAA850 frataxin (FXN) promoter; AID 540364; 0.56% of 360,000 active; HEK293 lucGAA850 FXN promoter luciferase reporter, 24 h; percent of 10 µM SAHA response; activation, % at 6 µM;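 active = activation above the average of all compounds screened plus 3 SD, cutoff fixed separately per campaign, cut at about 7.5% in these data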;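 note: 0% = DMSO wells and 100% = 10 µM SAHA wells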
GAA30 FXN cntr: GAA30 FXN promoter activation counter-screen. shares compounds with GAA850 FXN act. HEK293 lucGAA30 FXN promoter luciferase, 24 h; DMSO = 0%, 5 µM ipriflavone = 100%. activation, % at 6 µM. 66% of 1,900 active;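 active = mean activation above the mean of solvent-only control wells plus 3 SD, cut at about 22% in these data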;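 note: counterscreen of GAA850 promoter hits where activity marks nonselective or luminescence artifacts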
GAA850 confirm: confirmation of GAA850 frataxin (FXN) promoter activators; 86% of 1,900 active; HEK293 lucGAA850 FXN promoter luciferase reporter, 24 h; 100% = activation by SAHA; shares compounds with GAA850 FXN act; activation, % at 6 µM;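 active = mean activation above a set limit taken from the primary screen, cut at about 8% in these data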;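 note: 0% = DMSO wells and 100% = 10 µM SAHA wells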
* hit, by the source's call; . = no result shown.

SMILES	ABCB6 inh MLPCN	AHR activator	STAT3 act	GAA850 FXN act	GAA30 FXN cntr	GAA850 confirm
O=C(CSc1ccc2ccccc2c1)NCCc1ccc(O)c(O)c1	100.0	0.2	83.7	12.9*	43.3*	12.9*
O=c1cc(-c2ccccc2)oc2ccc(O)cc12	95.0	1.5	.	9.2*	134.4*	41.8*
Cc1cc(C)cc(N(CCC#N)C(=O)COC(=O)c2ccc(OCc3c(C)noc3C)cc2)c1	97.0	-0.1	.	-1.4	.	.
O=C(Nc1cccnc1)c1cc(-c2ccc(Cl)cc2Cl)on1	97.0	-1.8	.	1.0	.	.
COc1ccc(C=NNC(=S)NN=Cc2ccc(OC)c(OC)c2)cc1OC	84.0	.	.	8.7*	87.2*	30.5*
Cn1cc(-c2cccc3nncn23)cn1	93.0	.	.	0.5	.	.
CC[C@@]12C(=O)N(c3cccc(F)c3)C(=O)N1[C@H](c1ccc(Cl)cc1)[C@@H]1C(=O)N(C3CCCCC3)C(=O)[C@@H]12	99.0	-0.5	.	9.0*	22.7*	15.4*
S=C(Nc1ccc2nsnc2c1)N1CCCC1	98.0	2.5	87.2	8.3*	29.5*	12.1*
Cc1cccc(NC(=O)CCC(=O)N/N=C/c2ccco2)c1	103.0	2.7	98.9	1.6	.	.
CC(=O)c1ccc(C(=O)N2CCc3c([nH]c4ccccc34)C2c2cccc(C)n2)s1 (stereo not drawn)	101.0	10.9	.	-2.2	.	.
COc1c(F)c(F)c(C(=O)Nc2ccccc2N2CCN(C(=O)C(C)C)CC2)c(F)c1F	96.0	45.1	128.2	10.5*	7.8	3.1
C/C(=N\Nc1nncc2ccccc12)c1cccc(OC(F)F)c1	99.0	-9.1	.	2.4	.	.
O=C(OCC(=O)N1CCN(C(=O)c2ccco2)CC1)c1ccc(Cl)nc1	92.0	-0.9	.	0.7	.	.
O=C(Nc1nc2ccccc2[nH]1)c1ccc(OC(F)F)cc1	95.0	-2.9	.	-1.3	.	.
CC(=O)N[C@@H](Cc1c[nH]c2ccccc12)C(=O)NC1CC1	100.0	2.0	.	3.2	.	.
COCCNC(=O)CN(Cc1ccccc1)S(=O)(=O)c1ccc2nc(C)sc2c1	89.0	0.4	.	2.1	.	.
Oc1ccccc1-c1ccn[nH]1	97.0	2.2	.	1.2	.	.
O=C(N/N=C\c1ccco1)Nc1cccc(Cl)c1	100.0	51.7*	102.4	9.0*	102.6*	37.6*
COC(=O)c1cc(O)cc(OC)c1Oc1cc(C)cc(O)c1C(=O)O	103.0	0.7	.	-5.6	.	.
NNc1ccc(Cl)c(C(=O)O)c1	98.0	3.3	.	8.7*	81.4*	22.7*
CS(=O)(=O)c1ccc(C(=O)NCCN2C(=O)S/C(=C\c3cccnc3)C2=O)cc1[N+](=O)[O-]	101.0	-1.9	101.3	13.7*	148.2*	43.6*
COc1cc2c(cc1OC)-c1cc(N3CCCCCC3)nc(=O)n1CC2	102.0	3.4	113.9	12.7*	30.9*	16.4*
CCOC(=O)[C@H]1[C@H]2COc3ccccc3[C@@H]2N2C(=O)c3c(C)cc(C)cc3NC(=O)[C@@]12C	100.0	5.9	.	11.0*	27.6*	11.4*
N#CC1=C(N)S[C@H](C(=O)C23CC4CC(CC(C4)C2)C3)[C@H]1c1ccncc1	102.0	4.7	122.9	8.5*	4.2	11.6*
Cn1c(-c2ccc(Cl)cc2)cnc1N	92.0	1.0	104.3	-2.0	.	.
SMILES	ABCB6 inh MLPCN	AHR activator	STAT3 act	GAA850 FXN act	GAA30 FXN cntr	GAA850 confirm
Cc1c(C(=O)N(C)C2CCCCC2)sc2ncnc(N3CCN(c4ccccc4)CC3)c12	99.0	5.0	.	-0.1	.	.
O=C(COc1ccc(Cl)cc1Cl)NC(=O)NC1CCCC1	85.0	.	.	5.3	.	.
c1ccc(CCn2nnnc2CN2CCCc3ccccc32)cc1	168.0	14.6	128.4	2.1	.	.
CC(C)CCOP(=O)(c1ccc(N(C)C)cc1)C(O)c1ccccc1 (stereo not drawn)	119.0	-0.2	.	8.2*	6.9	5.5
CCCCCC(=O)N1C[C@H](O)[C@@H](n2cc(-c3ccc(F)cc3)nn2)C[C@@H]1c1ccc(OC)cc1	96.0	.	.	1.0	.	.
O=C(Nc1cccc(Cl)c1)c1ccccc1	98.0	9.3	.	7.7*	75.9*	20.1*
O=C(Nc1ccon1)c1cc2c(s1)CCCCCC2	90.0	34.6	108.4	8.8*	112.8*	36.1*
CCOC(=O)c1nnc(-c2ccccc2)nc1N1CCSCC1	100.0	39.9	101.6	0.3	.	.
